We go through 97 compounds from ChEMBL document CHEMBL4513216, “Probing the Open Global Health Chemical Diversity Library for Multistage-Active Starting Points for Next-Generation Antimalarials” (ACS Infect Dis, 2020).

The nature of this data set: Toxicity liver stage against HepG2, at 10uM. In kind it is cell-based. Also noted: test concentration 10 uM, cell line HepG2-A16-CD81EGFP. The settings on record: human, HepG2-A16-CD81EGFP cells; read-out: INHIBITION
Summed up: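 Uninfected HepG2-A16-CD81EGFP cells, 3 × 10^3 per well, 1536-well, plated on prespotted compound at 10 μM final, parasite-free screening media added to match infected plates; puromycin 10 μM positive, DMSO 0.5% negative; run in parallel with 48 h PbLuc assay at 37 °C, 5% CO2; viability by CellTiter-Glo luminescence, normalized to controls.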
Take `O=C(Cc1c(F)cccc1Cl)Nc1cc(N2CCOCC2)ncn1`: the cytotoxicity at 10 µM turned out to be 3.36%. As for `CC(=O)N1CCC2(CC1)CN(C(=O)C1CC1)c1ccc(F)cc12`, the cytotoxicity at 10 µM is 2.05%.

Regarding `CN1CCC2(CCN(C(=O)c3ccccc3)CC2)C1`, the cytotoxicity at 10 µM is -2.36%. Under `O=C1CC(c2ccccc2)c2sc(C(=O)O)c(-c3ccccc3)c2N1` (configuration not stated) stands -2.31%; under `CN1CCc2nc3c(c(N)c2C1)CCCN3C`, 11.3%.

Consider `Cc1cc(C)n(CCC(=O)N2CCCC(c3nc(C(C)C)no3)C2)n1` (configuration not stated), for which the cytotoxicity at 10 µM amounted to 8.27%. Under `Cc1ccc2cnn(CCC(=O)Nc3nc(C)c(C)s3)c2c1` stands 2.57%.

Take `CN1CCCC(c2cccc(-c3ccccc3F)n2)C1` (configuration not stated): the cytotoxicity at 10 µM was 2.58%. Under `CC(C)c1nccn1CCC(=O)N1CCCCC1c1ccn[nH]1` (configuration not stated) stands 6.16%; under `Cn1nccc1C(=O)N1CCC(c2nnsc2S(C)(=O)=O)CC1`, -4.22%; under `Cc1cc(-c2ccccc2C(=O)O)nc(C2CCCN(C)C2)n1` (configuration not stated), -5.03%. Under `CCc1cc(O)nc(C2CCCN2C(=O)COC)n1` (configuration not stated) stands -11.5%. Under `COCCC(=O)N1CCCC1c1csc(Nc2ccccn2)n1` (configuration not stated) stands -13.2%. For the compound `NC(=O)CN1CCC(c2cc(C(F)(F)F)n3ccnc3n2)CC1`, the cytotoxicity at 10 µM is -2.28%. Turning to `Cc1ccc2nc(C3CCCN(Cc4ccccc4)C3)nc(O)c2c1` (configuration not stated), the cytotoxicity at 10 µM was determined as 6.67%. For `COc1ccccc1-c1nc(C(=O)N(C)C)n2ccncc12`, the cytotoxicity at 10 µM was found to be 12.6%. Take `Cc1cc(NC(=O)N2CCC[C@@H]2CO)nn1-c1ccccc1Cl`: the cytotoxicity at 10 µM was -1.29%. Under `CC(C)c1noc(CCC(=O)N(CC2CCOC2)C2CC2)n1` (configuration not stated) stands 8.01%. As for `CCN(CC(=O)N(C)C)C(=O)c1ccc(-c2nc(C)cs2)cc1`, the cytotoxicity at 10 µM was determined as 6.98%. As to `CC(Nc1nc2c(cnn2C)c(=O)[nH]1)c1ccccn1` (configuration not stated), the cytotoxicity at 10 µM is 13.3%. With `CS(=O)(=O)N1CCC(C(=O)N2CCOc3ccccc32)CC1` the figure was -0.595%. On to `CC(C)(C)OC(=O)NCCC(=O)N(CCC#N)Cc1ccco1`, for which the cytotoxicity at 10 µM came out at 3.12%. Under `CCc1noc(CN(C)Cc2cc(Br)ccc2OC)n1` stands 3.91%; under `CC(C)(C)Oc1ccc(CN)c(C(F)(F)F)c1`, 9.5%. For `O=C(COC1CCCC1)NCCc1nc(-c2ccccn2)cs1`, the cytotoxicity at 10 µM stood at 6.94%. `CCOC(=O)CNC(=O)c1scnc1C`: the cytotoxicity at 10 µM was found to be 5.35%.

On to `CCN(CC)Cc1ccc(CNC(=O)C(C)(C)n2cc(Br)cn2)cc1`, for which the cytotoxicity at 10 µM was 33.6%. With `Cc1nc(CN2CCN(C(=O)CCc3nc(C(C)(C)C)no3)CC2)cs1` the figure was 3.64%; with `Cc1ccc(CN(C)C(=O)Cn2nc(-c3ccc(F)cc3)oc2=O)cc1`, -20.6%; with `NC(=O)COc1ccc(CNCc2c(F)cccc2F)cc1`, -5.03%. With `Cc1ccc(OCCCC(=O)NC(C)c2ccc(S(N)(=O)=O)cc2)cc1` (configuration not stated) the figure was -2.69%.

`CCn1c(CN(C)C(=O)c2ccc(OC)nc2)nc2ccccc21`: the cytotoxicity at 10 µM is -6.23%.

On to `O=C(c1cc(Cl)c2c(c1)OCCCO2)N(CC1CCOC1)C1CC1` (configuration not stated), for which the cytotoxicity at 10 µM is -4.09%. Under `N#Cc1nccnc1N1CCC(CSc2ccccc2)C1` (configuration not stated) stands 0.957%; under `CC(CC#N)N(C)Cc1ccccc1F` (configuration not stated), 10.4%; under `CCC1CN(CC(=O)NCC(C)C)CCO1` (configuration not stated), 14.4%. Under `COc1ccc(C(=O)NCCCNc2ncccn2)c(OC)c1` stands -7.4%; under `CCCc1nnc(NCc2ccc(OC)c(C#N)c2)o1`, -0.808%; under `C1CCC(NCC2(N3CCOCC3)CCSC2)C1` (configuration not stated), -10.8%.

Consider `Cn1cnc2c1CCN(Cc1ccc(Cl)c3cccnc13)C2`, for which the cytotoxicity at 10 µM was 10.6%. `O=C1CN(C(=O)CN(CC2CCC2)CC(F)(F)F)CCN1`: the cytotoxicity at 10 µM was 0.821%. With `O=C(c1occc1CN1C(=O)Cc2ccccc21)N1CC(O)C1` the figure was -4.43%. Under `CCN(C(=O)CCCOC)C(c1ccc(Cl)cc1)c1ccccn1` (configuration not stated) stands -7.25%; under `COc1ccc2c(ccn2CC(=O)N2CCCC2c2cnn(C)c2)c1` (configuration not stated), 3.74%; under `CC(c1ccccc1)N(C)C(=O)CNCCn1cccn1` (configuration not stated), 4.58%. With `COCCN1CCN(Cc2nc(-c3ccoc3)no2)CC1` the figure was 16%; with `Cc1ncc(CNCC2CCC(C(N)=O)CC2)n1-c1ccccc1` (configuration not stated), -12.9%; with `Cc1cccc(C(=O)N2C[C@H](NS(C)(=O)=O)[C@@H]3OCCC[C@@H]32)n1`, -77.4%. Turning to `Cc1cc(CN2CCC(c3cc(Cc4ccccc4)n[nH]3)CC2)[nH]n1`, the cytotoxicity at 10 µM was found to be 7.54%. With `COCCN1C[C@H](NC(=O)CCC(F)(F)F)[C@@H](C(C)C)C1` the figure was 5.25%. With `O=C(NC1CCc2ccccc2C1)C1CCN(Cc2ccco2)CC1` (configuration not stated) the figure was -0.339%. As to `Cc1cc(C)c2c(N3CCCN(C(=O)C4CCC4)CC3)ncnc2n1`, the cytotoxicity at 10 µM is -10.7%. On to `CC(=O)Nc1ccc(CNCc2cccnc2N(C)C)cc1`, for which the cytotoxicity at 10 µM was -7.49%. With `CC(=O)c1ccc(N2CCC3(CCC(=O)N(CCCO)C3)CC2)nc1` the figure was 4.81%; with `CC(C)[C@@H]1CN(c2ccc(F)cn2)C[C@H]1NS(C)(=O)=O`, 3.69%. With `Cn1ncc2c(N3CCC(F)(F)CC3)nc(-c3ccncc3)nc21` the figure was 9.74%; with `O=C(O)C1(Cc2ccc(F)cc2F)CCCN(Cc2ccccn2)C1` (configuration not stated), 7.65%. With `CC(=O)N[C@@H]1CN(C2CCN(c3cccc(Cl)c3)CC2)C[C@H]1C(C)C` the figure was 1.6%; with `COc1ccccc1-n1nc(-c2ccco2)n(CC(N)=O)c1=O`, 0.5%.

Consider `COCC(=O)N[C@H]1C[C@@H](C(=O)NCCc2cccc(Cl)c2)N(C)C1`, for which the cytotoxicity at 10 µM is 1.72%. For the compound `CC(C)n1cnnc1Cn1c(=O)cnc2ccccc21`, the cytotoxicity at 10 µM is -4.04%. Under `N[C@H]1CN(C(=O)c2ccccc2Oc2ccccc2)C[C@@H]1C1CC1` stands -0.948%. Consider `COc1ccc(-c2cc(CN)ccc2F)c(OC)c1OC`, for which the cytotoxicity at 10 µM worked out at 1.91%.

With `CN(C)[C@H]1CCCCN(C(=O)c2cccc(N3CCS(=O)(=O)CC3)c2)C1`, the cytotoxicity at 10 µM came to 2.45%. In the case of `Cc1ccc2c(C(=O)N(C)C)cc(-c3cnn(CCO)c3)nc2c1C`, the cytotoxicity at 10 µM came out at 3.69%. Turning to `COCc1ncc(CN2CC[C@@](O)(COC)C(C)(C)C2)cn1`, the cytotoxicity at 10 µM was -2.79%.

`C/C=C(\C)CN(CCN1CCOCC1)Cc1ccco1`: the cytotoxicity at 10 µM was 11.1%. With `CCOC(=O)N1CCN(C(=O)C(CC)n2cccn2)CC1` (configuration not stated) the figure was -0.193%. Under `CCCn1ncc(CN2CCCCC2CCCOC)c1C` (configuration not stated) stands -15.2%. Under `O[C@H]1[C@H](n2cc(-c3cccnc3)nn2)c2ccccc2C12CCNCC2` stands -10.5%. Take `CC(C)c1cc(CN2CCNCC2)no1`: the cytotoxicity at 10 µM was -10.9%.

As to `Cc1ccc(NC2CCN(C(=O)C(C(C)C)n3cncn3)CC2)nn1` (configuration not stated), the cytotoxicity at 10 µM is -3.01%. Regarding `Cc1nc(C)n(CC2CCCN(Cc3cccc(F)c3F)C2)n1` (configuration not stated), the cytotoxicity at 10 µM was -10.3%. With `CC(C(=O)NCc1ccc(N2CCCCCC2)nc1)n1cncn1` (configuration not stated) the figure was -11.2%; with `CCNC(=O)CN1CCN(Cc2nc3c(F)cccc3n2CC)CC1`, -11.5%; with `CN1CCOC(CNCc2cccc(OC(F)(F)F)c2)C1` (configuration not stated), -12%. Under `CC1CN(C)CCN1C(=O)c1cnc2c(cnn2C2CCCC2)c1` (configuration not stated) stands -12.8%. Under `CCN1CCC(NC(=O)CN2CCCC2Cn2nc(C)nc2C)CC1` (configuration not stated) stands -12.7%; under `CC(C)c1nnc2n1CCN(C(=O)c1ccnc(-n3ccnc3)c1)C2`, -29%; under `Cc1nc(-c2ccccc2)n(CC(=O)NC(C)C)n1`, -14.1%. Turning to `COc1ccc(CNC(=O)Nc2cccnc2N2CCCC2)cc1OC`, the cytotoxicity at 10 µM is -24.6%.

Regarding `CC(=O)Nc1nc(CN(C)C2CCCN(c3cccnn3)C2)cs1` (configuration not stated), the cytotoxicity at 10 µM is -11.1%. Under `COC(=O)C(NC(=O)c1ccco1)c1cc(F)ccc1F` (configuration not stated) stands -11.5%.

In the case of `COc1cc(C(=O)N(C2CC2)C2CC(=O)NC2=O)ccc1C` (configuration not stated), the cytotoxicity at 10 µM is -3.58%. Under `Cc1nc(C)n(CC2CCCN2CCOc2ccc(C#N)cc2)n1` (configuration not stated) stands -10.1%; under `CC(NC(=O)NCCCn1cncn1)c1ccccc1Cl` (configuration not stated), 3.01%. On to `Cc1nc(C(=O)N2CCCC(n3cncn3)C2)cs1` (configuration not stated), for which the cytotoxicity at 10 µM amounted to 5.7%.

Consider `O=C1CCC2(CCC(NCc3ccc4c(c3)OCO4)CC2)N1` (configuration not stated), for which the cytotoxicity at 10 µM is 1.97%. For `COCCNC(=O)[C@H]1C[C@H]2OCC[C@H]2N(Cc2ccoc2)C1`, the cytotoxicity at 10 µM is -75.7%.

Consider `O=C(CC1CCCC1)N1CCn2cc(Cn3cccn3)nc2C1`, for which the cytotoxicity at 10 µM was -75.4%. Under `O=C(c1ccoc1)N1CC[C@@H]2O[C@@H](COCCN3CCCC3)CC[C@@H]21` stands -89.7%; under `COCC(=O)N1CCn2c(CN3CCN(C)CC3)cnc2C1`, -70%; under `Cc1ccc2c(n1)N(Cc1cccnc1)CCN(C(=O)C1CC1)C2`, -61.7%. With `CCc1ccc(CN2CC[C@H]3[C@H]2CC(=O)N3Cc2cccc(C)n2)o1` the figure was -2.19%; with `Cc1noc(CN2C[C@@H]3CC[C@H]2CN(C2Cc4ccccc4C2)C3)n1`, 3.3%. Under `COc1ccc(-n2cc3nc(N4CCCC4)[nH]cc-3c2=O)cc1Cl` stands 11.6%; under `COC(=O)Cn1c(=O)[nH]c2cn(-c3ccc(F)cc3)c(=O)n21`, 1.09%.
